How the values were obtained:
MV4-11 = assay: Antiproliferative activity against human MV4-11 cells after 72 hrs by Celltiter-Glo assay; assay type: functional; conditions: MV4-11, 72 h
How it was run: (§1)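 Cells seeded at 3000/well in 96-well plates, exposed to serially diluted compound for 72 h at 37 °C, 5% CO2. Viability read by CellTiter-Glo luminescence and normalized to DMSO control. GI50 derived from curve fit, mean of three independent measurements. Culture media: DMEM/10% FBS for adherent lines; IMDM for MV4-11 and MEC-1/2; RPMI 1640 for suspension lines and CHL.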

CDK9/Cyclin K = CDK9/Cyclin K (Homo sapiens, UniProt P50750); assay: Inhibition of CDK9/Cyclin K (unknown origin) using PDKtide as substrate incubated at 37 degreeC for 1 hr followed by incubation at room temperature for 5 mins by ADP-Glo reagent based luminescence assay; assay type: protein-complex assay
[1] = Antiproliferative activity against Chinese hamster CHL cells after 72 hrs by Celltiter-Glo assay; conditions: Cricetulus griseus
[2] = Antiproliferative activity against human MEC1 cells after 72 hrs by Celltiter-Glo assay; assay type: functional; conditions: MEC1, 72 h; how it was run: as §1

CDK9/Cyclin K, sequence (P50750 whole entry): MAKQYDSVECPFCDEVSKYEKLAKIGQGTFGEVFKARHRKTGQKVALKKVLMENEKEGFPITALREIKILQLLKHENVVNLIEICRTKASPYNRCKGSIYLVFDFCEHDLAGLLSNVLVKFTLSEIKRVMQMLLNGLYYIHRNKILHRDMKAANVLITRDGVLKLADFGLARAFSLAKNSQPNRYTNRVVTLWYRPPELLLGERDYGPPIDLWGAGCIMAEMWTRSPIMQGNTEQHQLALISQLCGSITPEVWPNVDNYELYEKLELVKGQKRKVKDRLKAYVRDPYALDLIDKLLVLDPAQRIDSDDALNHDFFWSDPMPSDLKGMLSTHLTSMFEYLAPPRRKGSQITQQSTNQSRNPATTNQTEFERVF
CDK9/Cyclin K, sequence (O75909 whole entry, further chain): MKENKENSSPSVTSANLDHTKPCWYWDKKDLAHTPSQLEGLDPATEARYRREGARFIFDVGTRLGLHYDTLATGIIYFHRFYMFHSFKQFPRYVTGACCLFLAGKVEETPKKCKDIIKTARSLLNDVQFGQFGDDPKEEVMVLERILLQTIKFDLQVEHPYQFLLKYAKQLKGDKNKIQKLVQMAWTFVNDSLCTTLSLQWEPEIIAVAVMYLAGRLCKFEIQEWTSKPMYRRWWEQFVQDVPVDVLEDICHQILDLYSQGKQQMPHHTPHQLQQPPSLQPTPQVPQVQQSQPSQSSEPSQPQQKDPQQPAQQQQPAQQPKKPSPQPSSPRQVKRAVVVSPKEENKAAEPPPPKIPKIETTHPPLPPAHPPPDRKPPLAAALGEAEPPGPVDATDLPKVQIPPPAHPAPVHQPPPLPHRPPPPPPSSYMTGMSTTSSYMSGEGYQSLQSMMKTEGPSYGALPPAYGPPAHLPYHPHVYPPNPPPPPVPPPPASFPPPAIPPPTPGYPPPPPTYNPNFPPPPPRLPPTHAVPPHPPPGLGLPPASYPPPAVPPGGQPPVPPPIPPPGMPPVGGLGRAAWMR

Compound | GI50 (MV4-11) | IC50 (CDK9/Cyclin K) | GI50 [1] | GI50 [2]
COCCN[C@H]1CC[C@H](Nc2cc(-c3csc(NCC4CCOCC4)n3)c(Cl)cn2)CC1 | 170 nM | 2 nM | 534 nM | 1240 nM
COCCN[C@H]1CC[C@H](Nc2cc(-c3csc(NCC4CC4)n3)c(Cl)cn2)CC1 | 740 nM | 96 nM | 1400 nM | 890 nM
Fc1cc(-c2csc(NCC3CCOCC3)n2)c(Cl)cn1 | > 10000 nM | 557 nM | > 10000 nM | > 10000 nM
CNc1nc(-c2cc(N[C@H]3CC[C@H](NCCOC)CC3)ncc2Cl)cs1 | 530 nM | 101 nM | 1900 nM | 1400 nM
N[C@H]1CC[C@H](CNc2cc(-c3csc(NCC4CCOCC4)n3)c(Cl)cn2)CC1 | 1900 nM | 84 nM | 3900 nM | > 10000 nM
O=C(N[C@H]1CC[C@H](Nc2cc(-c3csc(NCC4CCOCC4)n3)c(Cl)cn2)CC1)C1CC1 | > 10000 nM | 150 nM | > 10000 nM | > 10000 nM
COCCN[C@H]1CC[C@H](Nc2cc(-c3csc(NCC4CCOCC4)n3)c(C)cn2)CC1 | 1620 nM | 253 nM | 5010 nM | 3560 nM
CCOCCN[C@H]1CC[C@H](Nc2cc(-c3csc(NCC4CCOCC4)n3)c(Cl)cn2)CC1 | 497 nM | 51 nM | 2820 nM | 634 nM
COCCN[C@H]1CC[C@H](Nc2cc(-c3csc(NCc4ccc(F)cc4)n3)c(Cl)cn2)CC1 | 880 nM | 2 nM | 1100 nM | 450 nM
Clc1cnc(Nc2ccccc2)cc1-c1csc(NCC2CCOCC2)n1 | > 10000 nM | 238 nM | > 10000 nM | > 10000 nM
CC(=O)N[C@H]1CC[C@H](Nc2cc(-c3csc(NCC4CCOCC4)n3)c(Cl)cn2)CC1 | 3600 nM | 101 nM | > 10000 nM | > 10000 nM
N[C@H]1CC[C@H](Nc2cc(-c3csc(NCC4CCOCC4)n3)c(Cl)cn2)CC1 | 140 nM | 22 nM | 3500 nM | 270 nM
COCCN[C@H]1CC[C@H](Nc2cc(-c3csc(NCC4CCC4)n3)c(Cl)cn2)CC1 | > 10000 nM | 107 nM | 1290 nM | 2260 nM
COCCN[C@H]1CC[C@H](Nc2cc(-c3csc(NCC4CCCCC4)n3)c(Cl)cn2)CC1 | 820 nM | 27 nM | 8000 nM | 850 nM
COCCN[C@H]1CC[C@H](Nc2cc(-c3csc(NCc4ccccc4)n3)c(Cl)cn2)CC1 | 330 nM | 14 nM | 1000 nM | 470 nM
COC[C@@H](C)N[C@H]1CC[C@H](Nc2cc(-c3csc(NCC4(C#N)CCOCC4)n3)c(Cl)cn2)CC1 [TAMBICICLIB] | 14 nM | 9 nM | 1100 nM | 47 nM
